Where “and” joins values, the source holds several entries; their conditions need not be identical. Equal values may be shown once.
System: Fibroblast
Test: Multiplex assay against human fibroblast
Format: toxicity, cell-based
Method in brief: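 Compound was added to live cells that had been stained at seeding with Hoechst33342, BioTracker Green Microtubule Cytoskeleton Dye, MitoTracker Red and Annexin V Alexa Fluor 680, and imaging followed on a CQ1 microscope at 37°C and 5% CO2. CellPathfinder machine-learning gating divided cells into Hoechst high-intensity objects or normal cells, normal cells into healthy, pyknosed or fragmented nuclei, and pyknosed cells into mitotic or apoptotic. Tubulin, mitochondrial-mass and membrane-permeability phenotypes are per cents of healthy-nucleus cells.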

[1] = 12 h, 1 µM, compound concentration 1 uM
[2] = 12 h, 10 µM, compound concentration 10 uM
[3] = 24 h, 1 µM, compound concentration 1 uM
[4] = 24 h, 10 µM, compound concentration 10 uM
[5] = 48 h, 1 µM, compound concentration 1 uM
[6] = 48 h, 10 µM, compound concentration 10 uM

## COc1c(C)cc(NC(=O)c2nn(Cc3ccc(F)cc3)c3c2CN(C(=O)c2ccc[nH]2)C[C@]3(C)C(N)=O)cc1C
[1]
  Population Apoptotic (%): 42% and 46%
  Population Fragmented Nuclei (%): 21% and 16%
  Population Healthy Nuclei (%): 58% and 51%
  Population Hoechst High Intensity Objects (%): 2% and 3%
  Population Membrane Permeable-Phenotype (%): 1% and 6%
  Population Mitochondria Different-Phenotype (%): 18% and 11%
  Population Mitotic Cells (%): 57% and 53%
  Population Normal (%): 97% and 96%
  Population Pyknosed Nuclei (%): 20% and 31%
  Population Tubulin-Different-Phenotype (%): 64% and 72%
  Total Cell Count: 95 and 86
[2]
  Population Apoptotic (%): 47% and 52%
  Population Fragmented Nuclei (%): 12% and 29%
  Population Healthy Nuclei (%): 58% and 38%
  Population Hoechst High Intensity Objects (%): 1% and 2%
  Population Membrane Permeable-Phenotype (%): 0% and 6%
  Population Mitochondria Different-Phenotype (%): 25% and 30%
  Population Mitotic Cells (%): 52% and 47%
  Population Normal (%): 98% and 97%
  Population Pyknosed Nuclei (%): 29% and 32%
  Population Tubulin-Different-Phenotype (%): 90%
  Total Cell Count: 166 and 115
[3]
  Population Apoptotic (%): 66% and 48%
  Population Fragmented Nuclei (%): 25% and 31%
  Population Healthy Nuclei (%): 61% and 38%
  Population Hoechst High Intensity Objects (%): 3% and 6%
  Population Membrane Permeable-Phenotype (%): 1% and 8%
  Population Mitochondria Different-Phenotype (%): 17%
  Population Mitotic Cells (%): 33% and 51%
  Population Normal (%): 96% and 93%
  Population Pyknosed Nuclei (%): 12% and 30%
  Population Tubulin-Different-Phenotype (%): 45% and 67%
  Total Cell Count: 96 and 95
[4]
  Population Apoptotic (%): 65% and 43%
  Population Fragmented Nuclei (%): 14% and 30%
  Population Healthy Nuclei (%): 64% and 47%
  Population Hoechst High Intensity Objects (%): 3% and 4%
  Population Membrane Permeable-Phenotype (%): 0% and 8%
  Population Mitochondria Different-Phenotype (%): 47% and 26%
  Population Mitotic Cells (%): 34% and 56%
  Population Normal (%): 96% and 95%
  Population Pyknosed Nuclei (%): 20% and 21%
  Population Tubulin-Different-Phenotype (%): 90% and 82%
  Total Cell Count: 159 and 110
[5]
  Population Apoptotic (%): 87% and 70%
  Population Fragmented Nuclei (%): 29% and 34%
  Population Healthy Nuclei (%): 61% and 45%
  Population Hoechst High Intensity Objects (%): 7% and 5%
  Population Membrane Permeable-Phenotype (%): 0% and 10%
  Population Mitochondria Different-Phenotype (%): 10%
  Population Mitotic Cells (%): 12% and 29%
  Population Normal (%): 92% and 94%
  Population Pyknosed Nuclei (%): 8% and 19%
  Population Tubulin-Different-Phenotype (%): 45% and 69%
  Total Cell Count: 99 and 91
[6]
  Population Apoptotic (%): 60% and 77%
  Population Fragmented Nuclei (%): 22% and 41%
  Population Healthy Nuclei (%): 60% and 51%
  Population Hoechst High Intensity Objects (%): 4% and 2%
  Population Membrane Permeable-Phenotype (%): 0% and 3%
  Population Mitotic Cells (%): 39% and 22%
  Population Normal (%): 95% and 97%
  Population Pyknosed Nuclei (%): 17% and 7%
  Population Tubulin-Different-Phenotype (%): 92% and 75%
  Total Cell Count: 166 and 122

## COc1cc(C(=O)N2CC[C@@H](O)[C@@H](N)C2)cc2nc(-c3cc4ccccc4n3CC3CC3)n(C)c12.Cl
[1]
  Population Apoptotic (%): 21% and 48%
  Population Fragmented Nuclei (%): 25% and 24%
  Population Healthy Nuclei (%): 62% and 44%
  Population Hoechst High Intensity Objects (%): 2% and 3%
  Population Membrane Permeable-Phenotype (%): 0% and 10%
  Population Mitochondria Different-Phenotype (%): 4% and 14%
  Population Mitotic Cells (%): 78% and 51%
  Population Normal (%): 97% and 96%
  Population Pyknosed Nuclei (%): 12% and 31%
  Population Tubulin-Different-Phenotype (%): 55% and 69%
  Total Cell Count: 160 and 130
[2]
  Population Apoptotic (%): 60% and 48%
  Population Fragmented Nuclei (%): 22% and 30%
  Population Healthy Nuclei (%): 57% and 44%
  Population Hoechst High Intensity Objects (%): 6% and 10%
  Population Membrane Permeable-Phenotype (%): 0% and 2%
  Population Mitochondria Different-Phenotype (%): 34% and 25%
  Population Mitotic Cells (%): 40% and 51%
  Population Normal (%): 93% and 89%
  Population Pyknosed Nuclei (%): 19% and 25%
  Population Tubulin-Different-Phenotype (%): 97% and 92%
  Total Cell Count: 271 and 179
[3]
  Population Apoptotic (%): 55% and 60%
  Population Fragmented Nuclei (%): 24% and 31%
  Population Healthy Nuclei (%): 62% and 36%
  Population Hoechst High Intensity Objects (%): 3% and 4%
  Population Membrane Permeable-Phenotype (%): 0% and 4%
  Population Mitotic Cells (%): 45% and 39%
  Population Normal (%): 96% and 95%
  Population Pyknosed Nuclei (%): 13% and 31%
  Population Tubulin-Different-Phenotype (%): 51% and 79%
  Total Cell Count: 158 and 125
[4]
  Population Apoptotic (%): 73% and 62%
  Population Fragmented Nuclei (%): 15% and 27%
  Population Healthy Nuclei (%): 68% and 54%
  Population Hoechst High Intensity Objects (%): 7% and 5%
  Population Membrane Permeable-Phenotype (%): 0% and 3%
  Population Mitochondria Different-Phenotype (%): 55% and 41%
  Population Mitotic Cells (%): 26% and 37%
  Population Normal (%): 92% and 94%
  Population Pyknosed Nuclei (%): 16% and 17%
  Population Tubulin-Different-Phenotype (%): 94% and 92%
  Total Cell Count: 274 and 174
[5]
  Population Apoptotic (%): 80% and 64%
  Population Fragmented Nuclei (%): 22% and 38%
  Population Healthy Nuclei (%): 67% and 41%
  Population Hoechst High Intensity Objects (%): 6% and 1%
  Population Membrane Permeable-Phenotype (%): 0% and 3%
  Population Mitochondria Different-Phenotype (%): 8% and 16%
  Population Mitotic Cells (%): 20% and 35%
  Population Normal (%): 93% and 98%
  Population Pyknosed Nuclei (%): 10% and 20%
  Population Tubulin-Different-Phenotype (%): 44% and 80%
  Total Cell Count: 161 and 153
[6]
  Population Apoptotic (%): 86%
  Population Fragmented Nuclei (%): 20% and 32%
  Population Healthy Nuclei (%): 64% and 55%
  Population Hoechst High Intensity Objects (%): 8% and 4%
  Population Membrane Permeable-Phenotype (%): 0%
  Population Mitochondria Different-Phenotype (%): 62% and 36%
  Population Mitotic Cells (%): 13%
  Population Normal (%): 91% and 95%
  Population Pyknosed Nuclei (%): 15% and 11%
  Population Tubulin-Different-Phenotype (%): 94%
  Total Cell Count: 256 and 193

## CN(C)CCCc1cc(C(=O)Nc2ccc(-c3ccncc3)cc2)ccc1O.Cl.Cl
[1]
  Population Apoptotic (%): 31% and 44%
  Population Fragmented Nuclei (%): 15% and 22%
  Population Healthy Nuclei (%): 65% and 52%
  Population Hoechst High Intensity Objects (%): 4% and 2%
  Population Membrane Permeable-Phenotype (%): 0% and 4%
  Population Mitochondria Different-Phenotype (%): 7% and 4%
  Population Mitotic Cells (%): 68% and 55%
  Population Normal (%): 95% and 97%
  Population Pyknosed Nuclei (%): 18% and 24%
  Population Tubulin-Different-Phenotype (%): 22% and 40%
  Total Cell Count: 122 and 120
[2]
  Population Apoptotic (%): 68% and 48%
  Population Fragmented Nuclei (%): 33% and 31%
  Population Healthy Nuclei (%): 58% and 51%
  Population Hoechst High Intensity Objects (%): 7% and 4%
  Population Membrane Permeable-Phenotype (%): 0% and 4%
  Population Mitochondria Different-Phenotype (%): 15% and 6%
  Population Mitotic Cells (%): 31% and 51%
  Population Normal (%): 92% and 95%
  Population Pyknosed Nuclei (%): 7% and 17%
  Population Tubulin-Different-Phenotype (%): 43% and 45%
  Total Cell Count: 305 and 236
[3]
  Population Apoptotic (%): 30% and 37%
  Population Fragmented Nuclei (%): 16% and 22%
  Population Healthy Nuclei (%): 66% and 50%
  Population Hoechst High Intensity Objects (%): 1% and 4%
  Population Membrane Permeable-Phenotype (%): 2% and 1%
  Population Mitochondria Different-Phenotype (%): 3% and 7%
  Population Mitotic Cells (%): 70% and 62%
  Population Normal (%): 98% and 95%
  Population Pyknosed Nuclei (%): 17% and 27%
  Population Tubulin-Different-Phenotype (%): 25% and 45%
  Total Cell Count: 119 and 111
[4]
  Population Apoptotic (%): 47% and 42%
  Population Fragmented Nuclei (%): 30% and 31%
  Population Healthy Nuclei (%): 63% and 53%
  Population Hoechst High Intensity Objects (%): 6% and 4%
  Population Membrane Permeable-Phenotype (%): 0% and 5%
  Population Mitochondria Different-Phenotype (%): 11% and 5%
  Population Mitotic Cells (%): 52% and 57%
  Population Normal (%): 93% and 95%
  Population Pyknosed Nuclei (%): 5% and 14%
  Population Tubulin-Different-Phenotype (%): 40% and 42%
  Total Cell Count: 339 and 242
[5]
  Population Apoptotic (%): 62% and 50%
  Population Fragmented Nuclei (%): 28% and 23%
  Population Healthy Nuclei (%): 59% and 54%
  Population Hoechst High Intensity Objects (%): 0% and 8%
  Population Membrane Permeable-Phenotype (%): 0% and 1%
  Population Mitochondria Different-Phenotype (%): 1% and 5%
  Population Mitotic Cells (%): 37% and 50%
  Population Normal (%): 99% and 91%
  Population Pyknosed Nuclei (%): 12% and 21%
  Population Tubulin-Different-Phenotype (%): 29% and 46%
  Total Cell Count: 126 and 111
[6]
  Population Apoptotic (%): 56% and 51%
  Population Fragmented Nuclei (%): 28% and 35%
  Population Healthy Nuclei (%): 60% and 53%
  Population Hoechst High Intensity Objects (%): 11% and 2%
  Population Membrane Permeable-Phenotype (%): 0% and 3%
  Population Mitochondria Different-Phenotype (%): 8% and 2%
  Population Mitotic Cells (%): 43% and 48%
  Population Normal (%): 88% and 97%
  Population Pyknosed Nuclei (%): 11% and 10%
  Population Tubulin-Different-Phenotype (%): 48% and 39%
  Total Cell Count: 321 and 261
